Data taken from ChEMBL document CHEMBL4808225, “Discovery and Characterization of Selective and Ligand-Efficient DYRK Inhibitors” (J Med Chem, 2021).
Converted amounts (≈) assume the structure as drawn.

What was measured:
[1] = Metabolic stability in human liver microsomes; type: ADME, Microsome; details: read-out: Stabilty
[2] = Metabolic stability in rat liver microsomes; type: ADME, Microsome; details: read-out: Stabilty
[3] = target: T1, Dual specificity tyrosine-phosphorylation-regulated kinase 1A (Homo sapiens, UniProt Q13627); experiment: Displacement of Kinase tracer 236 from biotinylated DYRK1A (unknown origin) expressed in Escherichia coli BL21 (DE3) incubated for 1.5 hrs by TR-FRET assay
[4] = target: Glycogen synthase kinase-3 beta (Homo sapiens) (UniProt P49841); experiment: Inhibition of wild-type human full length GSK3B (M1 to T433 residues) expressed in mammalian expression system assessed as remaining activity at 1 uM by Kinomescan method relative to control
Glycogen synthase kinase-3 beta (Homo sapiens), sequence (P49841 whole entry, looked up, the tested form may be a part): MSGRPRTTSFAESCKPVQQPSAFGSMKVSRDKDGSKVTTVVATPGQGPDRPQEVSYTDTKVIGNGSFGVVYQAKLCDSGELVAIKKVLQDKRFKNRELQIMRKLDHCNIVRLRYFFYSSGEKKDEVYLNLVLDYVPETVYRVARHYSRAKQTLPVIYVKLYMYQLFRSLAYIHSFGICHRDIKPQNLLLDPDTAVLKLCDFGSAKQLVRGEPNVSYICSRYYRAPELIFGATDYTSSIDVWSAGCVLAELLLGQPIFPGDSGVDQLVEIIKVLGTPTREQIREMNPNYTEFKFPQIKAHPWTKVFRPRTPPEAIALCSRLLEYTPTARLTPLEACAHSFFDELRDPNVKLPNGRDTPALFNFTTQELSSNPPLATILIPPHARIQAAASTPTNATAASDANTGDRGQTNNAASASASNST
How it was run: (§1)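 KINOMEscan competition binding panel run with inhibitor at 1 μM; read-out is remaining kinase activity (percent of control).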

[5] = target: T2, Dual specificity tyrosine-phosphorylation-regulated kinase 2 (Homo sapiens) (UniProt Q92630); experiment: Inhibition of wild-type human full length DYRK2 (M1 to S528 residues) expressed in mammalian expression system assessed as remaining activity at 1 uM by Kinomescan method relative to control; how it was run: as §1
T2 sequence (whole entry): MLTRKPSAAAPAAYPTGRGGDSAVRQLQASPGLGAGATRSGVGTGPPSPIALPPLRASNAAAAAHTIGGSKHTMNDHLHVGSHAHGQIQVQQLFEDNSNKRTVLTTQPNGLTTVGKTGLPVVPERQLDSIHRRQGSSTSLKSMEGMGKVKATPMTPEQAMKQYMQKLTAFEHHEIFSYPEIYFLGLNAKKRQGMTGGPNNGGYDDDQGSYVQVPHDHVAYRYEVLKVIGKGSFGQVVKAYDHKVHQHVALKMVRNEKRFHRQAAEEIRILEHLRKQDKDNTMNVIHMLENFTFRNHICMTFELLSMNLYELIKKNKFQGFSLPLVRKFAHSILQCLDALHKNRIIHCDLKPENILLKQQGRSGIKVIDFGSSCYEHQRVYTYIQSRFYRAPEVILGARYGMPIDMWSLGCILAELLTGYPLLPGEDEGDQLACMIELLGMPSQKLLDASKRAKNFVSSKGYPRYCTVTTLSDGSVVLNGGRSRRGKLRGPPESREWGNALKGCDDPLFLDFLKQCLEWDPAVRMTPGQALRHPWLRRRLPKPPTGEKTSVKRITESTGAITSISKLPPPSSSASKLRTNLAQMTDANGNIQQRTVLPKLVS

[6] = target: Dual specificity protein kinase CLK3 (Homo sapiens) (UniProt P49761); experiment: Inhibition of wild-type human full length CLK3 (M1 to R490 residues) expressed in bacterial expression system assessed as remaining activity at 1 uM by Kinomescan method relative to control; how it was run: as §1
Dual specificity protein kinase CLK3 (Homo sapiens), sequence (P49761 whole entry, looked up, the tested form may be a part): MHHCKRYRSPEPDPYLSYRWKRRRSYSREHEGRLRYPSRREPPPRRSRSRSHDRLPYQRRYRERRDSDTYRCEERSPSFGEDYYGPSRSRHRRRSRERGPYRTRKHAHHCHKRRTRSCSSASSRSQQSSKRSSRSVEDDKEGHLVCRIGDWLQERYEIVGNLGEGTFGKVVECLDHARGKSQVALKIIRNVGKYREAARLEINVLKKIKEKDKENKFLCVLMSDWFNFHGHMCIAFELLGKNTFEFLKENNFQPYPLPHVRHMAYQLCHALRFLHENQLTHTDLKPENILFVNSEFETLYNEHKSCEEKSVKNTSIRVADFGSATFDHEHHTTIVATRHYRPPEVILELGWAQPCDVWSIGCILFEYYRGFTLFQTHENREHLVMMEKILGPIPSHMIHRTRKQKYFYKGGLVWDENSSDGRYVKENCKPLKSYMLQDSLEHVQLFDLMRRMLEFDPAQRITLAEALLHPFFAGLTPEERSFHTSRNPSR

[7] = target: Dual specificity protein kinase CLK2 (Homo sapiens) (UniProt P49760); experiment: Inhibition of wild-type human partial length CLK2 (D144 to R498 residues) expressed in bacterial expression system assessed as remaining activity at 1 uM by Kinomescan method relative to control; how it was run: as §1
Dual specificity protein kinase CLK2 (Homo sapiens), sequence (P49760 whole entry, looked up, the tested form may be a part): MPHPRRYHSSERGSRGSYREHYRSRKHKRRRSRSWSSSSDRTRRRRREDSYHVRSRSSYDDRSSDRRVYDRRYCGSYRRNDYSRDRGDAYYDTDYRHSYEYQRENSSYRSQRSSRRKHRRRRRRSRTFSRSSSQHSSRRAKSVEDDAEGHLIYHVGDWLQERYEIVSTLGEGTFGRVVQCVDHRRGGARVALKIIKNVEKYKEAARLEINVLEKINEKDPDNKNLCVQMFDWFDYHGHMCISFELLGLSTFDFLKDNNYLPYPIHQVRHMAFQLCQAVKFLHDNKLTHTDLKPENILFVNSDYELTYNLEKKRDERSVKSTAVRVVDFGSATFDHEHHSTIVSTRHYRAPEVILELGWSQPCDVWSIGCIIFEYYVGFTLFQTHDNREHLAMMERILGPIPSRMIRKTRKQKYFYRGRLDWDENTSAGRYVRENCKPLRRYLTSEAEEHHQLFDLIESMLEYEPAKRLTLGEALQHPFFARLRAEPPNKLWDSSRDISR

[8] = target: Dual specificity tyrosine-phosphorylation-regulated kinase 1B (Homo sapiens) (UniProt Q9Y463); experiment: Inhibition of wild-type human full length DYRK1B (M1 to S629 residues) expressed in bacterial expression system assessed as remaining activity at 1 uM by Kinomescan method relative to control; how it was run: as §1
Dual specificity tyrosine-phosphorylation-regulated kinase 1B (Homo sapiens), sequence (Q9Y463 whole entry, looked up, the tested form may be a part): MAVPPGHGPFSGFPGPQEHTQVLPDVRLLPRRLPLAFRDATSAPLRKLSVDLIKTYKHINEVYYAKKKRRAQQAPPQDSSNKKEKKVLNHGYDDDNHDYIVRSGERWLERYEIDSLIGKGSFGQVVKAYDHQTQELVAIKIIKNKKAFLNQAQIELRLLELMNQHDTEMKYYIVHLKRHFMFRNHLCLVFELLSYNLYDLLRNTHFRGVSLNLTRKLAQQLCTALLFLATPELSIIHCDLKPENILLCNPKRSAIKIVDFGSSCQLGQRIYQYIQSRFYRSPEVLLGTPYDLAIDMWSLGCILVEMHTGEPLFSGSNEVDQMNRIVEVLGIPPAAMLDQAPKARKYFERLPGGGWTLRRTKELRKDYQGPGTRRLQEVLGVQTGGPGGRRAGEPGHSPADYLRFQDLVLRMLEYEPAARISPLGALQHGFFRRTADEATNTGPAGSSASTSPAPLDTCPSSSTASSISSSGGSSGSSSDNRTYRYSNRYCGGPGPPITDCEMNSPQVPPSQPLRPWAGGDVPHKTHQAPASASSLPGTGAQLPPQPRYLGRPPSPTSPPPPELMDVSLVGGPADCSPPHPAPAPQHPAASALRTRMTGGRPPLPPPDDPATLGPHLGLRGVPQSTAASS

[9] = target: T1, Dual specificity tyrosine-phosphorylation-regulated kinase 1A; experiment: Binding affinity to biotinylated DYRK1A (unknown origin) expressed in Escherichia coli BL21 (DE3) assessed as dissociation constant measured up to 5 min by SPR method
[10] = target: Cyclin-dependent kinase 2 (Homo sapiens) (UniProt P24941); experiment: Inhibition of wild-type human full length CDK2 (M1 to L298 residues) expressed in bacterial expression system assessed as remaining activity at 1 uM by Kinomescan method relative to control; how it was run: as §1
[11] = Thermodynamic solubility of the compound at pH 6.8; type: physicochemical; details: buffer, read-out: Therm_solubility
How it was run: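 Thermodynamic solubility measured at pH 6.8 in a single experiment, reported in […].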

[12] = target: Dual specificity protein kinase CLK1 (Homo sapiens, UniProt P49759); experiment: Inhibition of wild-type human full length CLK1 (M1 to I484 residues) expressed in bacterial expression system assessed as remaining activity at 1 uM by Kinomescan method relative to control; how it was run: as §1
Dual specificity protein kinase CLK1, sequence (P49759 whole entry, looked up, the tested form may be a part): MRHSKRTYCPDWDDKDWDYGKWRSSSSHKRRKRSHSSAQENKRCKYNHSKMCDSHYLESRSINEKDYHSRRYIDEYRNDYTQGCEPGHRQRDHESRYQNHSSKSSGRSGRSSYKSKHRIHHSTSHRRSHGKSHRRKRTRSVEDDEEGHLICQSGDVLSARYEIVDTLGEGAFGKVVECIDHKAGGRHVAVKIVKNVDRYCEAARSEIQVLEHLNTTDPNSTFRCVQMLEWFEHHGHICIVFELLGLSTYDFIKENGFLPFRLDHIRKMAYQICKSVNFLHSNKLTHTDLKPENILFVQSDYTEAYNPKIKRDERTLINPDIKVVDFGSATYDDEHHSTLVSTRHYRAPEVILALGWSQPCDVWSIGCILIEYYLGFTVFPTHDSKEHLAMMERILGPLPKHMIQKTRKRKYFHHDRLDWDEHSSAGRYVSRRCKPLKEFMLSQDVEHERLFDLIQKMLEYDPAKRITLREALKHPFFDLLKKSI

## CN(C)c1nccc(-c2c[nH]c3ncccc23)n1
[1]
  microsomal CLint: 154 µL/min/mg
[2]
  microsomal CLint: 234 µL/min/mg
[3]
  IC50: 135 nM

## c1cnn2ncc(-c3ccnc(N4CC5(COC5)C4)n3)c2c1
[3]
  IC50: 513 nM

## c1cnn2ncc(-c3ccnc(N4CCC45COC5)n3)c2c1
[4]
  Activity: 75%
[5]
  Activity: 11%
[6]
  Activity: 54%
[1]
  microsomal CLint: 126 µL/min/mg
[7]
  Activity: 13%
[2]
  microsomal CLint: 119 µL/min/mg
[8]
  Activity: 8.3%
[3]
  IC50: 79.4 nM
[9]
  Kd: 64 nM
[10]
  Activity: 100%
[11]
  solubility thermodynamic: 60 µg/mL (≈ 204 µM)
[12]
  Activity: 33%

## CN(C)c1nccc(-c2c[nH]c3cnccc23)n1
[3]
  IC50: 1020 nM

## CN(CCC(F)(F)F)c1nccc(-c2cnn3ncccc23)n1
[3]
  IC50: 229 nM

## COc1cnc(N(C)C)nc1-c1cnn2ncccc12
[3]
  IC50: 1170 nM

## CN(C)c1nc(Cl)cc(-c2cnn3ncccc23)n1
[3]
  IC50: 1350 nM

## FC1CCN(c2nccc(-c3cnn4ncccc34)n2)C1 (single isomer, unassigned)
[4]
  Activity: 98%
[5]
  Activity: 39%
[6]
  Activity: 96%
[1]
  microsomal CLint: 296 µL/min/mg
[7]
  Activity: 62%
[2]
  microsomal CLint: 130 µL/min/mg
[8]
  Activity: 34%
[3]
  IC50: 66.1 nM
[10]
  Activity: 95%
[11]
  solubility thermodynamic: 40 µg/mL (≈ 141 µM)
[12]
  Activity: 48%

## CCCN(CCOC)c1nccc(-c2cnn3ncccc23)n1
[3]
  IC50: 316 nM

## CN(C)c1ncc(C(F)(F)F)c(-c2cnn3ncccc23)n1
[3]
  IC50: 12900 nM

## c1cnn2ncc(-c3ccnc(N4CC5CCCC5C4)n3)c2c1 (stereo not drawn)
[3]
  IC50: 1230 nM

## CN(C)c1ncc(I)c(-c2cnn3ncccc23)n1
[3]
  IC50: 1620 nM

## CC1(F)CN(c2nccc(-c3cnn4ncccc34)n2)C1
[3]
  IC50: 372 nM

## F[C@H]1CCN(c2nccc(-c3cnn4ncccc34)n2)C1
[3]
  IC50: 186 nM

## CN(C)c1nccc(-c2cnc3ncccn23)n1
[4]
  Activity: 77%
[5]
  Activity: 35%
[6]
  Activity: 56%
[1]
  microsomal CLint: 154 µL/min/mg
[7]
  Activity: 31%
[2]
  microsomal CLint: 96 µL/min/mg
[8]
  Activity: 6.2%
[3]
  IC50: 158 nM
[10]
  Activity: 86%
[11]
  solubility thermodynamic: 470 µg/mL (≈ 1960 µM)
[12]
  Activity: 20%

## COCCCN(C)c1nccc(-c2cnn3ncccc23)n1
[3]
  IC50: 219 nM

## CN(c1ccccc1)c1nccc(-c2cnn3ncccc23)n1
[1]
  microsomal CLint: 450 µL/min/mg
[2]
  microsomal CLint: 340 µL/min/mg
[11]
  solubility thermodynamic: 50 µg/mL (≈ 165 µM)

## CN(C)C1CCN(c2nccc(-c3cnn4ncccc34)n2)C1 (stereo not drawn)
[3]
  IC50: 245 nM

## NC1CCN(c2nccc(-c3cnn4ncccc34)n2)C1 (single isomer, unassigned)
[4]
  Activity: 100%
[5]
  Activity: 28%
[6]
  Activity: 89%
[1]
  microsomal CLint: 40 µL/min/mg
[7]
  Activity: 51%
[2]
  microsomal CLint: 66 µL/min/mg
[8]
  Activity: 10%
[10]
  Activity: 86%
[11]
  solubility thermodynamic: 4370 µg/mL (≈ 15500 µM)
[12]
  Activity: 47%

## CN(C)c1nccc(-c2cn(C)c3ncccc23)n1
[3]
  IC50: 11700 nM

## CN(C)c1ncnc(-c2cnn3ncccc23)n1
[1]
  microsomal CLint: 93.6 µL/min/mg
[2]
  microsomal CLint: 105 µL/min/mg
[3]
  IC50: 182 nM
[9]
  Kd: 153 nM
[11]
  solubility thermodynamic: 50 µg/mL (≈ 207 µM)

## CCn1cc(-c2ccnc(N(C)C)n2)c2cccnc21
[3]
  IC50: 7760 nM

## CN(C)c1nccc(-c2cnc3ccccn23)n1
[3]
  IC50: 692 nM

## CN(C)c1nccc(-c2ccc(=O)n(C)c2)n1
[3]
  IC50: 7940 nM

## Cc1cnn2ncc(-c3ccnc(N(C)C)n3)c2c1
[4]
  Activity: 100%
[5]
  Activity: 25%
[6]
  Activity: 76%
[1]
  microsomal CLint: 160 µL/min/mg
[7]
  Activity: 13%
[2]
  microsomal CLint: 164 µL/min/mg
[8]
  Activity: 1.6%
[3]
  IC50: 115 nM
[10]
  Activity: 89%
[11]
  solubility thermodynamic: 10 µg/mL (≈ 39.3 µM)
[12]
  Activity: 15%

## COc1ncc(-c2ccnc(N(C)C)n2)s1
[3]
  IC50: 3980 nM

## Cc1cnc(N(C)C)nc1-c1cnn2ncccc12
[3]
  IC50: 2820 nM

## CN(C)c1cc(-c2cnn3ncccc23)ccn1
[3]
  IC50: 676 nM

## CN(C)c1cccc(-c2cnn3ncccc23)n1
[3]
  IC50: 912 nM

## CC1CCN(c2nccc(-c3cnn4ncccc34)n2)C1 (stereo not drawn)
[3]
  IC50: 204 nM
